Measured values published in ChEMBL document CHEMBL2424600, “Synthetic polyamines activating autophagy: effects on cancer cell death” (Eur J Med Chem, 2013).
Activity calls are given as the source filed them. The rule behind the calls is not given here.

Legend:
[1] = Cytotoxicity against human C-28/I2 cells assessed as cell survival after 24 hrs by trypan blue exclusion assay; type: cell-based; conditions: C28/I2, 24 h
Outline: (§1)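 Cells exposed 24 h to increasing concentrations (DMSO vehicle, 0.1% of medium; controls got DMSO) at 37 °C, 5% CO2. Viability by trypan blue exclusion, triplicate samples, at least 10 fields counted each; survival as % of viable cells vs control. IC50 read from dose–response curve as concentration giving 50% survival.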

[2] = tested on: HeLa; test: Induction of autophagy in human HeLa cells assessed as acidic vesicles accumulation at 20 uM after 3 hrs by acridine orange staining-based immunofluorescence microscopic analysis; type: functional, cell-based
Outline: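 HeLa incubated 3 h with 20 µM compound; acidic vesicle accumulation scored after acridine orange staining. Triplicate means ± S.E.M.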

[3] = tested on: HeLa; test: Cytotoxicity against human HeLa cells assessed as cell survival after 24 hrs by trypan blue exclusion assay; type: functional, cell-based; outline: as §1
[4] = tested on: Thymocyte; test: Cytotoxicity against rat thymocytes assessed as cell survival after 24 hrs by trypan blue exclusion assay; type: cell-based; outline: as §1

SMILES | IC50 [1] [µM] | Activity [2] | IC50 [3] [µM] | IC50 [4] [µM]
c1ccc(C(CNCCCCCCNCCCCCCCCNCCCCCCNCC(c2ccccc2)c2ccccc2)c2ccccc2)cc1 | 60 | Active | 18 | 82
COc1ccccc1CNCCCCCCNCCCCCCCCNCCCCCCNCc1ccccc1OC [METHOCTRAMINE] | > 100 | – | > 100 | > 100
COc1ccccc1CNCCCCCCNCCCCCCCCCCCCNCCCCCCNCc1ccccc1OC | 77 | Active | 21 | > 100
